Reference: ChEMBL document CHEMBL3822375, “Preclinical Characterization of 3β-(N-Acetyl l-cysteine methyl ester)-2aβ,3-dihydrogaliellalactone (GPA512), a Prodrug of a Direct STAT3 Inhibitor for the Treatment of Prostate Cancer” (J Med Chem, 2016)

Assays:
[1] = Chemical stability of the compound in phosphate buffer saline assessed as half life at 10 uM at pH 7.4 by LC-MS/MS analysis; assay type: physicochemical; settings: phosphate buffered saline
Outline: (§1)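 Compound diluted from DMSO (or methanol) stock to 10 µM, 2% solvent final, n=2. Matrix was 0.1 M PBS pH 7.4, or […] HCl with 2 mg/mL NaCl adjusted to pH 1.2. Mixed on a shaker; sampled at nominal 5, 15, 30 and 60 min plus T=0. LC-MS/MS with internal standard; % remaining relative to T=0. Formation of parent also monitored.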

[2] = Antiproliferative activity against human DU145 cells after 72 hrs by WST-1 proliferation assay; assay type: functional, cell-based; settings: DU-145, 72 h
Outline: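 Cells in RPMI-1640 (DU145, LNCaP, LNCaP-IL6+) or HAM's F-12 (PC3) with 10% FBS. DU145 and LNCaP-IL6+ seeded at 2 000 cells/well, LNCaP and PC3 at 5 000 cells/well, adhered 24 h, then exposed to compound for 72 h. WST-1 absorbance read at 450 nm with 630 nm reference. Background subtracted; expressed as percent of untreated cells.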

[3] = Half life of compound in acidic buffer at pH 1.2 at 10 uM by LC-MS analysis; assay type: physicochemical; outline: as §1
[4] = tested on: Hepatocyte; assay: Drug level in mouse hepatocytes treated with 3-beta-(N-Acetyl-L-cysteine methyl ester)-2a-beta,3-dihydrogaliellalactone measured after 2 hrs by UPLC-MS analysis; assay type: ADME, cell-based
Outline: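 Cryopreserved mouse hepatocytes in Celsis InVitro HI medium, pH 7.4, 37 °C, with 10 µM initial compound from DMSO stock. Sampled at 0 and 120 min, quenched with an equal volume of acetonitrile, analysed by UPLC/Q-TOF-MS. Viability checked by Trypan blue.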

[5] = tested on: Mus musculus; assay: Cmax in mouse plasma assessed as galiellalactone level at 10 mg/kg, po by LC-MS/MS analysis; assay type: ADME, organism-based; design: dose 10 mg/kg, route oral; settings: in vivo
Outline: (§2)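 Single dose to mice; oral, iv or ip as listed, in 5% DMSO/50 mM citrate buffer pH 4.0 (dosing solutions 0.5, 2 or 5 mg/mL). Oral dosing at 20 mL/kg. Terminal blood under barbiturate anaesthesia at eight time-points to 8 h, n=3 mice per time-point, EDTA plasma. Acetonitrile precipitation with internal standard, LC-MS/MS against plasma calibration lines. Non-compartmental analysis on mean data, trapezoidal AUC.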

[6] = tested on: Mus musculus; assay: Tmax in mouse plasma assessed as galiellalactone level at 10 mg/kg, po by LC-MS/MS analysis; assay type: ADME, organism-based; settings: in vivo
[7] = tested on: Mus musculus; assay: Apparent half life in mouse plasma assessed as galiellalactone level at 10 mg/kg, po by LC-MS/MS analysis; assay type: ADME, organism-based; settings: in vivo; outline: as §2
[8] = tested on: Mus musculus; assay: AUC (0 to t) in mouse plasma assessed as galiellalactone level at 10 mg/kg, po by LC-MS/MS analysis; assay type: ADME, organism-based; settings: in vivo; outline: as §2
[9] = tested on: Mus musculus; assay: AUC (0 to infinity) in mouse plasma assessed as galiellalactone level at 10 mg/kg, po by LC-MS/MS analysis; assay type: ADME, organism-based; design: dose 10 mg/kg, route oral, time infinity; settings: in vivo; outline: as §2

half-life at 10 µM [1] [h]	half-life at 10 µM [3] [h]	Drug metabolism [4]	Cmax [5] [ng/mL]	Tmax [6] [h]	t1/2(app) [7] [h]	AUCt [8] [µg/mL/min]	AUC [9] [µg/mL/min]	SMILES	IC50 [2] [µM]
0.9	1.9	metabolite_detected						CC(=O)N[C@@H](CS[C@H]1C2C(=O)O[C@@H]3CC[C@H](C[C@@H]1C)[C@]23O)C(=O)O (stereo partly drawn)	
> 2.5								CC(=O)N[C@@H](CS[C@H]1C2C(=O)O[C@@H]3CC[C@H](C[C@@H]1C)[C@]23O)C(N)=O (stereo partly drawn)	9.2
			263	0.5	1.08	20	22	CCOC(=O)[C@H](CS[C@H]1C2C(=O)O[C@@H]3CC[C@H](C[C@@H]1C)[C@]23O)NC(C)=O (stereo partly drawn)	

More lines, now with the values behind:

SMILES	half-life at 10 µM [1] [h]	half-life at 10 µM [3] [h]	Drug metabolism [4]	Cmax [5] [ng/mL]	Tmax [6] [h]	t1/2(app) [7] [h]	AUCt [8] [µg/mL/min]	AUC [9] [µg/mL/min]	IC50 [2] [µM]
C[C@H]1C[C@H]2CC[C@H]3OC(=O)C([C@@H]1SCc1ccccc1)[C@@]23O (stereo partly drawn)	> 2.5								9.68
COC(=O)[C@H](CS[C@H]1C2C(=O)O[C@@H]3CC[C@H](C[C@@H]1C)[C@]23O)NC(=O)OC(C)(C)C (stereo partly drawn)	> 2.5			52	0.25	5.8	11	17	
COC(=O)[C@H](CCS[C@H]1C2C(=O)O[C@@H]3CC[C@H](C[C@@H]1C)[C@]23O)NC(C)=O (stereo partly drawn)				1102	0.25	1.8	150	155	
COC(=O)[C@H](CS[C@H]1C2C(=O)O[C@@H]3CC[C@H](C[C@@H]1C)[C@]23O)NC(=O)c1ccccc1F (stereo partly drawn)				57	0.25	3.15	7.8	11	
